In ChEMBL document CHEMBL1155225, “Investigation of functionally liver selective glucokinase activators for the treatment of type 2 diabetes” (J Med Chem, 2009):
Values after ≈ are worked out from the molar mass of the structure shown. Active and inactive are the calls of the source. The calls are words filed in the database; no cut-off is given here.

Legend:
[1] = Metabolic stability in human liver microsomes assessed as half life; assay type: ADME, Microsome
Summary of the method: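 Compound incubated at 1 μM with human liver microsomes plus selected cofactors (NADPH, UDPGA); clearance followed at 4 time points as % test compound remaining, giving half-life.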

[2] = target: T1, Hexokinase-4 (Homo sapiens) (UniProt P35557); assay: Activation of His-tagged human recombinant liver glucokinase expressed in Escherichia coli BL21 (DE3) assessed as drug level required for half-maximal activation; assay type: single protein
T1 sequence (whole entry): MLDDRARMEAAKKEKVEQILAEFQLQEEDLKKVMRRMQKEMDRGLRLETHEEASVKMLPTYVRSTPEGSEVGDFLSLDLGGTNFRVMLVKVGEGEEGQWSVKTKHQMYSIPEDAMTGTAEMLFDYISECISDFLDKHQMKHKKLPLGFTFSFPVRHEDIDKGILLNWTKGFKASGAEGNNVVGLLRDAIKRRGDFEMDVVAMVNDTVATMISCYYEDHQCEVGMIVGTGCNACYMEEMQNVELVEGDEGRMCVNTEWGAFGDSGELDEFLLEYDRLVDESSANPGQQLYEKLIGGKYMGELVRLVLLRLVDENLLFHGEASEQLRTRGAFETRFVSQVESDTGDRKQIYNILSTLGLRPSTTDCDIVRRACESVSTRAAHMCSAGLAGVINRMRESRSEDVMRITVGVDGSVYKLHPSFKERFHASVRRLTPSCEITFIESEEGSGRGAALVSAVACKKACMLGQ
Summary of the method: (§1)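 Recombinant human liver GK (aa 17-466), His-tagged, expressed in E. coli BL21 Star (DE3), nickel affinity purified, tag cleaved (GPGSM left), then anion exchange and gel filtration to >95%.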

[3] = Permeability at 5 to 10 uM at pH 4, 6.8 and 8 by PAMPA; settings: pH 4, 6.8, 8, 10 µM
Mus musculus [4] = assay: Reduction in glucose excursion in C57BL/6 mouse at 50 mg/kg, po in microemulsion administered 30 mins before glucose challenge measured at 4 hrs postdose by oral glucose tolerance test; assay type: functional, organism-based; design: dose 50 mg/kg; settings: C57BL6
Summary of the method: (§2)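 C57BL6 mice grouped by matched 0-h plasma glucose; compound given by oral gavage (5 mL/kg) at 50 mg/kg (or 72 mg/kg) in microemulsion (Cremophor RH40, corn oil-monodiglyceride, propylene glycol, ethanol; diluted 2:3 with water) or in water; oral glucose 1 g/kg 30 min later. Blood sampled at 0.5, 1, 2 and 4 h post-dosing for glucose (meter) and insulin; % reduction from control.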

[5] = Aqueous solubility in water by HPLC analysis; assay type: physicochemical
[6] = target: T2, Hexokinase-4 (Rattus norvegicus) (UniProt P17712); assay: Activation of glucokinase-mediated of glucose phosphorylation in Sprague-Dawley rat hepatocytes assessed as release of [3H]H2O from [2-3H]glucose at 30 uM after 3 hrs; assay type: cell-based; settings: Hepatocyte
T2 sequence (whole entry): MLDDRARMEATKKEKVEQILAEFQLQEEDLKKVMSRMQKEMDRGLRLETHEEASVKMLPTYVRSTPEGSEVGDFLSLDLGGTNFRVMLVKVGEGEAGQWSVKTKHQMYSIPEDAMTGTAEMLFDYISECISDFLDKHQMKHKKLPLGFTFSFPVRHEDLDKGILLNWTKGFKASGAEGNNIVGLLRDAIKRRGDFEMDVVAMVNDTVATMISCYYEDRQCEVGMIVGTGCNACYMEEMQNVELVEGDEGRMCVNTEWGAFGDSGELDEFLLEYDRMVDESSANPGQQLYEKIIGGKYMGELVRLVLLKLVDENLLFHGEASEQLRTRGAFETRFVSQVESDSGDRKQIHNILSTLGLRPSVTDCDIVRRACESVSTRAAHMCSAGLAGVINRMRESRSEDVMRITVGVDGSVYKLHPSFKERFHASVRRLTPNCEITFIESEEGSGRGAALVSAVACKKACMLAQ
Summary of the method: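 Hepatocytes from overnight-fasted male Sprague-Dawley rats by collagenase perfusion, cultured 16-20 h at 37 °C, 5% CO2 in serum-free DMEM with 5 mM glucose plus dexamethasone. Preincubated 3 h at 37 °C in serum-free DMEM, 5 mM glucose, with DMSO or 30 μM compound, then 30 min with [2-3H]glucose. Medium collected into 0.1 M HCl; detritiated glucose (nmol/h per 10^6 cells) as % increase over vehicle; quadruplicate, mean ± SEM, Student's t test.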

[7] = Aqueous solubility by HPLC analysis; assay type: physicochemical; settings: buffer
Mus musculus [8] = assay: Reduction in glucose excursion in C57BL/6 mouse at 50 mg/kg, po in microemulsion administered 30 mins before glucose challenge measured at 0.5 hrs postdose by oral glucose tolerance test; assay type: functional, C57BL6; design: scale not given: the % may be the effect or the level left; summary of the method: as §2
Mus musculus [9] = assay: Reduction in glucose excursion in C57BL/6 mouse at 50 mg/kg, po in water administered 30 mins before glucose challenge measured at 2 hrs postdose by oral glucose tolerance test; assay type: functional, C57BL6; design: scale not given: the % may be the effect or the level left; summary of the method: as §2
Mus musculus [10] = assay: Reduction in glucose excursion in C57BL/6 mouse at 50 mg/kg, po in water administered 30 mins before glucose challenge measured at 1 hr postdose by oral glucose tolerance test; assay type: functional, C57BL6; design: scale not given: the % may be the effect or the level left; summary of the method: as §2
[11] = Intrinsic solubility in neutral pH by HPLC analysis; assay type: physicochemical
[12] = target: T1, Hexokinase-4 (Homo sapiens); assay: Activation of His-tagged human recombinant liver glucokinase expressed in Escherichia coli BL21 (DE3) assessed as drug level required for half-maximal activation for sigmoid activation curve; summary of the method: as §1
Mus musculus [13] = assay: Increase in basal insulin release from beta cells in po dosed C57BL/6 mouse; assay type: functional, organism-based; settings: C57BL6
Mus musculus [14] = assay: Increase in insulin release from beta cells in po dosed C57BL/6 mouse after glucose challenge; assay type: functional, organism-based; settings: C57BL6
Mus musculus [15] = assay: Reduction in glucose excursion in C57BL/6 mouse at 72 mg/kg, po in microemulsion administered 30 mins before glucose challenge measured up to 6 hrs postdose by oral glucose tolerance test; assay type: functional, organism-based; design: dose 72 mg/kg; settings: C57BL6

| SMILES | half-life [1] [min] | Activity [2] [nM] | logPm [3] | Activity [6] [%] | other results |
| --- | --- | --- | --- | --- | --- |
| COc1ccc2nc(NC(=O)C(CC3CCCC3)c3ccc(S(=O)(=O)N(C)Cc4ccccc4)cc3)sc2n1 (stereo not drawn) | 26.2 | 263 | -5.4 |  | Activity (Mus musculus [4]): inactive |
| CCCC(=O)[N-]S(=O)(=O)c1ccc(C(CC2CCCC2)C(=O)Nc2nc3ccc(OC)nc3s2)cc1.[Na+] (stereo not drawn) |  |  |  |  | solubility [5]: 26 µg/mL |
| COc1ccc2nc(NC(=O)C(CC3CCCC3)c3ccc(S(=O)(=O)NC4CCOCC4)cc3)sc2n1 (stereo not drawn) | 13.1 | 305 | -4.5 |  |  |
| COc1ccc2nc(NC(=O)C(CC3CCCC3)c3ccc(S(=O)(=O)NCCN(C)C)cc3)sc2n1 (stereo not drawn) | 9 | 117 | -4.8 |  |  |
| COc1ccc2nc(NC(=O)C(CC3CCCC3)c3ccc(S(=O)(=O)N(C)C)cc3)sc2n1 (stereo not drawn) | 17.8 | 295 | -3.3 | 221 |  |
| COCCNS(=O)(=O)c1ccc(C(CC2CCCC2)C(=O)Nc2nc3ccc(OC)nc3s2)cc1 (stereo not drawn) | 15.7 | 61 | -5 | 85 | Activity (Mus musculus [4]): inactive |
| COc1ccc2nc(NC(=O)C(CC3CCCC3)c3ccc(S(=O)(=O)N(C)CCO)cc3)sc2n1 (stereo not drawn) | 10 | 147 | -4.4 |  |  |
| COc1ccc2nc(NC(=O)C(CC3CCCC3)c3ccc(S(=O)(=O)N(C(C)C)C(C)C)cc3)sc2n1 (stereo not drawn) |  | 73 |  |  |  |
| COc1ccc2nc(NC(=O)C(CC3CCCC3)c3ccc(S(=O)(=O)N4CCOCC4)cc3)sc2n1 (stereo not drawn) |  | 153 |  | 281 |  |
| CCCN(CCC)S(=O)(=O)c1ccc(C(CC2CCCC2)C(=O)Nc2nc3ccc(OC)nc3s2)cc1 (stereo not drawn) |  | 35 |  |  |  |
| CCCC(=O)NS(=O)(=O)c1ccc(C(CC2CCCC2)C(=O)Nc2nc3ccc(OC)nc3s2)cc1 (stereo not drawn) [listing 1 of 2 here] |  |  |  |  | Activity (Mus musculus [4]): inactive |
| CCC(=O)[N-]S(=O)(=O)c1ccc(C(CC2CCCC2)C(=O)Nc2nc3ccc(OC)nc3s2)cc1.[Na+] (stereo not drawn) |  |  |  |  | solubility [5]: 11 µg/mL |
| O=C(Nc1nc2cccnc2s1)c1ccccc1 |  | 489 |  | 411 |  |
| COc1ccc2nc(NC(=O)C(CC3CCCC3)c3ccc(S(N)(=O)=O)cc3)sc2n1 (stereo not drawn) | 23.1 | 897 | -4.4 |  | solubility [7]: < 2 µg/mL; Activity (Mus musculus [8]): 22% |
| COc1ccc2nc(NC(=O)C(CC3CCCC3)c3ccc(S(=O)(=O)NCc4cccs4)cc3)sc2n1 (stereo not drawn) | 25.3 | 1450 | -5.1 |  |  |
| COc1ccc2nc(NC(=O)C(CC3CCCC3)c3ccc(S(=O)(=O)Nc4cccnc4)cc3)sc2n1 (stereo not drawn) |  | 323 |  | 219 |  |
| COc1ccc2nc(NC(=O)C(CC3CCCC3)c3ccc(S(=O)(=O)NCc4ccco4)cc3)sc2n1 (stereo not drawn) | 290 | 892 | -4.9 | 14 | Activity (Mus musculus [4]): inactive |

| SMILES | half-life [1] [min] | Activity [2] [nM] | logPm [3] | Activity [6] [%] | other results |
| --- | --- | --- | --- | --- | --- |
| COc1ccc2nc(NC(=O)C(CC3CCCC3)c3ccc(S(=O)(=O)NCc4ccncc4)cc3)sc2n1 (stereo not drawn) | < 1.5 | 207 | -4.3 |  | solubility [7]: 10 µg/mL (≈ 18.1 µM) |
| CCC(=O)NS(=O)(=O)c1ccc(C(CC2CCCC2)C(=O)Nc2nc3ccc(OC)nc3s2)cc1 (stereo not drawn) | 4.8 |  | -4.1 |  |  |
| CCCCN(CCCC)S(=O)(=O)c1ccc(C(CC2CCCC2)C(=O)Nc2nc3ccc(OC)nc3s2)cc1 (stereo not drawn) |  | 181 |  |  |  |
| COc1ccc2nc(NC(=O)C(CC3CCCC3)c3ccc(S(=O)(=O)NCc4cccnc4)cc3)sc2n1 (stereo not drawn) | < 1.5 | 377 | -4.6 | 281 | Activity (Mus musculus [4]): inactive |
| COc1ccc2nc(NC(=O)C(CC3CCCC3)c3ccc(S(=O)(=O)Nc4ccccc4)cc3)sc2n1 (stereo not drawn) |  | 583 | -3.8 |  |  |
| COc1ccc2nc(NC(=O)C(CC3CCCC3)c3ccc(S(=O)(=O)NC4CC4)cc3)sc2n1 (stereo not drawn) | 19.5 | 266 | -5.2 |  |  |
| CCN(CC)S(=O)(=O)c1ccc(C(CC2CCCC2)C(=O)Nc2nc3ccc(OC)nc3s2)cc1 (stereo not drawn) | 5.8 | 42 | -5.9 | 345 |  |
| COc1ccc2nc(NC(=O)C(CC3CCCC3)c3ccc(S(=O)(=O)NCC(=O)O)cc3)sc2n1 (stereo not drawn) | 27.2 | 1860 | -4.4 |  | Activity (Mus musculus [9]): 20%; Activity (Mus musculus [10]): 26%; solubility [11]: > 570 µg/mL |
| COc1ccc2nc(NC(=O)C(CC3CCCC3)c3ccc(S(=O)(=O)NC4CCCCC4)cc3)sc2n1 (stereo not drawn) | 4.8 | 302 | -7 | 78 |  |
| COc1ccc2nc(NC(=O)C(CC3CCCC3)c3ccc(S(=O)(=O)N(C)Cc4nccn4C)cc3)sc2n1 (stereo not drawn) | < 1.5 | 66 | -4.1 |  |  |
| COc1ccc2nc(NC(=O)C(CC3CCCC3)c3ccc(S(=O)(=O)N4CCCCC4)cc3)sc2n1 (stereo not drawn) | 6.2 | 66 | -5.2 | 230 |  |
| COc1ccc2nc(NC(=O)C(CC3CCCC3)c3ccc(S(=O)(=O)NCCC(=O)O)cc3)sc2n1 (stereo not drawn) | 22.6 | 2810 | -4.3 |  | Activity (Mus musculus [4]): inactive; solubility [11]: > 570 µg/mL |
| COc1ccc2nc(NC(=O)C(CC3CCCC3)c3ccc(S(=O)(=O)N4CCN(C)CC4)cc3)sc2n1 (stereo not drawn) | 9.1 | 39 | -3.9 | 498 | Activity [12]: 11 mM; solubility [7]: 50 µg/mL (≈ 92 µM); Activity (Mus musculus [13]): inactive; Activity (Mus musculus [14]): inactive; Activity (Mus musculus [15]): Active |
| COc1ccc2nc(NC(=O)C(CC3CCCC3)c3ccc(S(=O)(=O)NCc4ccccc4)cc3)sc2n1 (stereo not drawn) |  | 726 |  | 32 |  |
| CCCC(=O)NS(=O)(=O)c1ccc(C(CC2CCCC2)C(=O)Nc2nc3ccc(OC)nc3s2)cc1 (stereo not drawn) [listing 2 of 2 here] | 2.2 |  | -4.4 |  |  |
| COc1ccc2nc(NC(=O)C(CC3CCCC3)c3ccc(S(=O)(=O)N(C)Cc4ccco4)cc3)sc2n1 (stereo not drawn) | 5.1 | 109 | -5.1 | 67 |  |
| COc1ccc2nc(NC(=O)C(CC3CCCC3)c3ccc(S(=O)(=O)NCc4ccccn4)cc3)sc2n1 (stereo not drawn) |  | 180 |  |  | solubility [7]: 10 µg/mL (≈ 18.1 µM) |
